ChEMBL document CHEMBL4513216, “Probing the Open Global Health Chemical Diversity Library for Multistage-Active Starting Points for Next-Generation Antimalarials” (ACS Infect Dis, 2020)

Test: Toxicity liver stage against HepG2, at 10uM
Format: cell-based
Set-up: test concentration 10 uM, cell line HepG2-A16-CD81EGFP
Details: human, HepG2-A16-CD81EGFP cells; read-out: INHIBITION
How it was run: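 Uninfected HepG2-A16-CD81EGFP cells, 3 × 10^3 per well, 1536-well, plated on prespotted compound at 10 μM final, parasite-free screening media added to match infected plates; puromycin 10 μM positive, DMSO 0.5% negative; run in parallel with 48 h PbLuc assay at 37 °C, 5% CO2; viability by CellTiter-Glo luminescence, normalized to controls.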

Compound	cytotoxicity at 10 µM
CCOc1ccccc1C(=O)N1CC(=O)N(C2CCC2)CC(O)C1 (configuration not stated)	2.55%
NC(=O)[C@@H]1CN2CCN(C(=O)C3CC3)C[C@@H]2[C@H]1c1ccccc1	3.88%
O=C1CC(c2ccncc2)c2c(c(C(=O)O)cn2-c2ccccc2)N1 (configuration not stated)	-3.7%
O=C(NC1CCCCC1)c1ccc(Oc2ccc3nncn3n2)cc1	2.17%
COc1cccc2sc(N3CCN(C(=O)c4cc(C)on4)CC3)nc12	6.21%
Cc1nnc(C2CCN(C(=O)c3ccsc3)CC2)s1	10.5%
CN(C)CCN1C(=O)CO[C@@H]2CN(c3ncc(F)cn3)C[C@H]21	0.81%
N#Cc1cccc(CN2CCO[C@@H]3CNC[C@@H]32)c1	8.94%
O=C(NC1CC1)N1CCOC2(CCCN(c3cccc(F)c3)C2)C1 (configuration not stated)	4.23%
CN(C)C(=O)N1CCCC2(CCN(Cc3ccc(Cl)c(F)c3)C2)C1 (configuration not stated)	7.07%
CN1C2(CCN(Cc3ccc(F)cc3)C2)c2ccccc2S1(=O)=O (configuration not stated)	13.5%
CC1=N[C@@]2(CC[C@@H]3CN(C(=O)NC(C)C)C[C@@H]32)C(=O)N1CC1CC1	7.1%
Cn1cnc2c1C(COCc1cccnc1)N(Cc1ccccc1)CC2 (configuration not stated)	13.5%
O=C1CC(c2ccc(C(F)(F)F)cc2)c2c(n3ccsc3nc2=O)N1 (configuration not stated)	-1.4%
CC(=O)c1cccc(NC(=O)Cn2cc(-c3ccccc3)ncc2=O)c1	-2.45%
Cc1cc(C(=O)N2C[C@@H]3COC[C@]3(c3nnc(C4CC4)o3)C2)on1	-10%
c1ccc(OCCCNCc2cccs2)nc1	-0.336%
O=C(NCCc1cc2nc(-c3ccncc3)ccn2n1)C1CCOCC1	4.59%
c1cc(CN2CCCC(c3ccnc4nccn34)C2)ccn1 (configuration not stated)	-3.29%
CC(=O)N1CCN(c2cnccn2)CC(CO)C1 (configuration not stated)	3.03%
CCc1onc(C)c1C(=O)N1CCC(c2cc3ncccc3cn2)CC1	1.68%
CNC(=O)c1cn[nH]c1C1(C)CCCN(Cc2ccccn2)C1 (configuration not stated)	-10.5%

Compound	cytotoxicity at 10 µM
Cc1nc(Nc2nncs2)cc(C2CCCN2C)n1 (configuration not stated)	-22.6%
Cc1cc(N)nc(C2(C)CCCN2C(=O)c2cnccn2)n1 (configuration not stated)	-27.1%
O=C(c1cscn1)N1CCC(O)(Cn2ccc3ccncc32)CC1	-18.2%
O=C(C1CCOCC1)N1CCC(O)(Cn2ccc3ccncc32)CC1	-19.8%
COCCNC(=O)c1ccccc1-n1cc(CN)cn1	-23.6%
Cc1cc(N(C)C)nc(NC2CCc3nc(C)nn3C2)n1 (configuration not stated)	5.56%
CC(C)n1nnnc1-c1ccc(NC(=O)N(C)CCN(C)C)cc1F	-2.71%
O=C(NCC(=O)N1CCCCC1)c1sccc1C1CC1	-136%
Cc1cc(CNC(=O)NCCC(=O)N2CCCc3ccccc32)no1	-4.09%
CC(NC(=O)CNc1cc2c(cc1Cl)NC(=O)CO2)c1ccco1 (configuration not stated)	-0.0162%
CCC(C)NC(=O)CCNC(=O)c1c[nH]cc1-c1cccc(OC)c1 (configuration not stated)	6.98%
O=C(c1cc2c([nH]c1=O)CCC2)N1CCCCCC1c1ccncc1 (configuration not stated)	-9.31%
CC(C)Oc1ncc(C(=O)N2CCC(CC(N)=O)CC2)cc1Cl	-9.47%
CC(C)(C)c1n[nH]c(C2CN(C(=O)CCCn3cccn3)CCO2)n1 (configuration not stated)	-0.839%
CC(C)C[C@H](NC(=O)CNC(=O)OC(C)(C)C)C(=O)OC(C)(C)C	11.9%
CC(NC(=O)C1CCN(S(N)(=O)=O)CC1)c1cccc(OC(F)F)c1 (configuration not stated)	-8.5%
COCC(=O)N1CCCC1c1cccc(C)c1C (configuration not stated)	-1.32%
Cn1cccc1C(=O)NS(=O)(=O)c1cnn(-c2ccccc2F)c1	-7.83%
Cn1cc(CNCCc2nccs2)c(-c2cccnc2)n1	1.83%
O=S(=O)(NCCSc1nccn1C1CC1)c1ccccc1	-9.34%
N#Cc1ccc(CN(CC(N)=O)Cc2cccc(F)c2)cc1	-2.01%
COc1cccc(CNc2cccnc2-n2cccn2)c1OC	1%

Compound	cytotoxicity at 10 µM
CS(=O)(=O)CCC(=O)NC(Cc1ccccc1)C1CC1 (configuration not stated)	11.4%
CN(CCc1ccc2c(c1)CCO2)CC1CCS(=O)(=O)C1 (configuration not stated)	7.33%
CCCN(CC1CC1)C(=O)Cn1ccccc1=O	9.09%
Cc1cc(C(=O)N2CCn3cc(CN4CCCCC4)nc3C2)no1	-77.3%
Cc1nnc([C@@H]2CC[C@@H]3[C@@H](CCN3S(C)(=O)=O)O2)o1	-79.1%
CCN1C(=O)CO[C@@H]2CN(C(=O)C3CCOCC3)C[C@H]21	-78.2%
Cc1cc(C(=O)N2CCC[C@]3(C[C@H](OCC4CC4)CO3)C2)no1	-78.8%
CC(=O)N1CCC2(CCN(C(=O)c3ccc(F)c(C(F)(F)F)c3)C2)C1 (configuration not stated)	-76.1%
CC(=O)NCC(=O)N1CCC2(CC1)CN(c1cccnc1)C(=O)CO2	3.76%
O=C(C1CCOC1)N1C[C@H]2CN(Cc3nccs3)C[C@H]2C1 (some centres not stated)	5.04%
O=c1c(-c2ccnc(NC3CCOCC3)n2)cnc2sc(Cl)cn12	-0.962%
COc1ccc(OC)c(C(C(=O)O)N2CCSCC2)c1 (configuration not stated)	-1.02%
Cc1cc(C)cc(CCC(=O)NC(C)c2nnn[nH]2)c1 (configuration not stated)	0.686%
CCc1cn[nH]c1C1CCCN(C(=O)c2cnc(NC(C)C)nc2)C1 (configuration not stated)	-13.2%
CN1CCC(n2nc(Cc3cccs3)nc2-c2ccncc2)CC1	-7.76%
CC(C)N(C)C(=O)c1coc(CN2CCN(c3ccccc3F)CC2)n1	7.31%
CCCC(=O)Nc1ccc(CC(=O)N(C)CCc2cn[nH]c2)cc1	4.84%
CC(C)n1cnnc1CN1C(=O)CCc2ccccc21	0.0849%
CC(C)c1nc(CN(C)Cc2ccc(O)c(Cl)c2)cs1	-7.27%
Cc1nccn1CCN(C)C(=O)C1CCN(C(=O)C2CCC2)CC1	-1.45%
CC1(CCC(=O)N2CCC(n3cc(C4(O)CCCC4)nn3)CC2)CC1	-7.69%
CC(C)c1cc(C2CCN(C(=O)Cn3cncn3)CC2)[nH]n1	3.65%

Compound	cytotoxicity at 10 µM
COCCC1(CO)CCCN(Cc2cc(C(F)(F)F)ccc2F)C1 (configuration not stated)	-141%
Cc1cccc2cc(C(=O)N3CCSCC3)n(C)c12	6.25%
CN1CCN(Cc2ccc(Cl)cc2)CC1C(=O)O (configuration not stated)	-2.31%
CCOCCC(=O)N1CCCCC1CCn1cccn1 (configuration not stated)	-0.168%
COCc1noc(CN2C[C@H](C3CC3)[C@@H](N(C)C)C2)n1	1.31%
CCCS(=O)(=O)N1CCC2(CC1)CC(=O)N(Cc1cc(F)cc(F)c1)C2	8.78%
CCn1cc(CN(C)Cc2cnn(-c3ccc(F)cc3)c2)cn1	-5.44%
Cc1nc(CNC(=O)c2cc(COc3ccccc3F)[nH]n2)n[nH]1	-7.42%
Cc1cc(=O)[nH]c(=O)n1-c1cccc(Cl)c1Cl	-3.57%
CN(CCCOc1ccccc1Cl)C(=O)CN1CCNC1=O	-0.2%
CNc1nc2c(c(C(=O)N3CCCC3)n1)CN(Cc1ccco1)CC2	-113%
COC(=O)c1cccc(C(=O)N2CCCCC2CCn2ccnc2C)c1 (configuration not stated)	14.5%
CCN(CC)CC1CCN(C(=O)CCn2cccn2)CC1	-13.3%
CC(C)CCN(C(=O)c1nc(S(C)(=O)=O)n2ccccc12)C1CC1	-2.63%
Cc1ncc(Cl)c(C(=O)N2CCCC(n3nc(C)nc3C)C2)n1 (configuration not stated)	-0.426%
Cn1cc(Cl)cc1C(=O)N1CCCN(Cc2ccccc2)CC1	-5.19%
CCNc1cc2c(nn1)CCN(C(=O)c1cccnc1N(C)C)C2	-13.4%
Cc1nn(-c2ccccc2)nc1C(=O)N1CCCC(n2cccn2)C1 (configuration not stated)	-9.53%
CC(Cn1ccnc1)NC(=O)NCc1cccnc1OC1CCCC1 (configuration not stated)	-13.3%
CCc1nc(C2CCCN2C(=O)c2cc(Cl)c[nH]2)no1 (configuration not stated)	-12.2%
O=C(Nc1ccccc1)N1CCN(Cc2noc(C3CC3)n2)CC1	2.82%
Cc1nnc(NC(=O)CN2CCOC(Cn3cccn3)C2)s1 (configuration not stated)	-7.44%

Compound	cytotoxicity at 10 µM
Cc1cc(NC(=O)CN2CCN(c3nccs3)C(C)C2)n(C)n1 (configuration not stated)	-4.2%
NC(=O)c1cc(C2CCCN(CCOCC(F)(F)F)C2)n[nH]1 (configuration not stated)	-11.8%
CC(C)(C)c1n[nH]c(C2CN(C(=O)c3ccsc3)CCO2)n1 (configuration not stated)	-12.3%
c1cnn(C2CN(Cc3nc(-c4ccsc4)no3)C2)c1	-12.2%
c1cncc(-c2nccc(CN3CCC(N4CCCCC4)CC3)n2)c1	-26%
O=C(NCc1ccco1)[C@@H]1CCO[C@@H]2CCN(c3ncccn3)C[C@H]21	-77.6%
CCOCC1CN(C(=O)c2cscn2)Cc2cn(C)nc21 (configuration not stated)	-76.6%
O=C(C[C@@H]1COC[C@H]2CN(CC3CC3)C[C@@H]12)N1CCCCO1	4.08%
Cc1ccnc(OC[C@@]23CCO[C@@H]2CCN(c2ncc(F)cn2)C3)n1	10.9%
CC(C)NC(=O)[C@H]1C[C@@H]2[C@@H](C1)OCCN2Cc1ccsc1	9.49%
CC(C)NC(=O)[C@H]1C[C@@H]2[C@@H](C1)OCCN2Cc1nccs1	6.1%
O=C1NC2(CCN(c3ncccn3)CC2)CC1c1cccnc1 (configuration not stated)	-71.4%
COCCNC(=O)[C@@]12CCO[C@@H]1CCN(Cc1cc(C)on1)C2	-69.8%
O=C(c1cccc(F)c1)N1CCN2C[C@H](OCc3cccnc3)C[C@H]2C1	4.4%
COc1ccc(CN2CCO[C@H]3CN(C4CCC4)CC[C@H]3C2=O)cc1	-148%
Cc1noc([C@@]23CCO[C@@H]2CCN(CC2CCOCC2)C3)n1	-2.1%
CCc1nccn1CC(=O)N1C[C@@H]2CC[C@H]1CN(S(=O)(=O)N(C)C)C2	-6.38%
Cc1cnc(N2C[C@@H]3C[C@H](C(=O)N(C)C)[C@H](C2)O3)nc1	-2.47%
O=C(CSCC1CC1)N1C[C@H]2CC[C@@H](C1)N(Cc1ccccn1)C2=O	5%
